# Test results from ChEMBL document CHEMBL1671761, “Preclinical characterization of BI 201335, a C-terminal carboxylic acid inhibitor of the hepatitis C virus NS3-NS4A protease” (Antimicrob Agents Chemother, 2010).
# Assays:
# [1] = species: Rattus norvegicus; test: Inhibition of rat 5-HT1 receptor at 10 uM
# [2] = biological target: Angiotensin-converting enzyme (Oryctolagus cuniculus) (UniProt P12822); test: Inhibition of rabbit ACE at 10 uM
# [3] = biological target: Angiotensin-converting enzyme (Homo sapiens) (UniProt P12821); test: Inhibition of human ACE at 10 uM
# [4] = biological target: Adenosine receptor A1 (Homo sapiens) (UniProt P30542); test: Inhibition of human adenosine A1 receptor at 10 uM
# [5] = biological target: Serine/threonine protein phosphatase PP2B-alpha catalytic subunit (Homo sapiens) (UniProt P16298); test: Inhibition of human PP2B at 10 uM
# [6] = biological target: Nitric oxide synthase 3 (Rattus norvegicus) (UniProt Q62600); test: Inhibition of rat cNOS at 10 uM
# [7] = biological target: Nitric oxide synthase, inducible (Mus musculus) (UniProt P29477); test: Inhibition of mouse iNOS at 10 uM
# [8] = tested on: Hepatitis C virus; test: Antiviral activity against HCV 2a infected in Huh7 cells assessed as inhibition of viral replication after 72 hrs by RT-PCR; type: functional, organism-based, Hepacivirus hominis; details: genotype 2a, Huh-7, 72 h
# Outline: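 Infectious JFH1 virus (cell culture-adapted, core K74T and NS5A C2441S) was produced by transfecting transcribed RNA into Huh-7.5 cells. Huh-7.5 cells (1×10^4/well, seeded 24 h before) were infected with virus plus a nine-concentration compound series in 0.5% DMSO for 72 h. HCV RNA was quantified by real-time RT-PCR. Mean ± SD, ≥3 experiments.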
# [9] = Mean retention time in Sprague-Dawley rat at 5 mg/kg, po; type: ADME, organism-based, Sparague-Dawley; design: dose 5 mg/kg, route oral; details: in vivo
# Outline: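 Male Sprague-Dawley rats (275-300 g), fasted overnight with 10% dextrose water. Single oral dose in 0.5% Methocel/0.3% Tween 80 at 10 ml/kg. Carotid-cannula blood taken 0-8 h, with plasma from 3 rats pooled per time point. Solid-phase extraction, then LC-MS/MS at m/z 869.3 (LOQ 10 nM). Noncompartmental analysis.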
# [10] = Cmax in Sprague-Dawley rat at 5 mg/kg, po; type: ADME, organism-based, Sparague-Dawley; design: dose 5 mg/kg, route oral; details: in vivo
# Outline: (§1)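 Single oral dose of 5 mg/kg in 0.5% Methocel with 0.3% Tween 80 (10 ml/kg) to fasted male animals: Sprague-Dawley rats (275-300 g, overnight fast with 10% dextrose water), rhesus monkeys, beagle dogs. Rat blood from cannulated carotid at 0-8 h, pooled from 3 rats per time point; monkey/dog n=3. Plasma solid-phase extracted, LC-MS/MS at m/z 869.3; noncompartmental analysis.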
# [11] = Tmax in dog at 5 mg/kg, po; type: ADME, organism-based, Canis lupus familiaris; design: dose 5 mg/kg, route oral; details: in vivo
# Outline: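 Fasted male beagle dogs (9.8-13.8 kg) given a single oral dose in 0.5% Methocel/0.3% Tween 80. Plasma taken by solid-phase extraction and measured by LC-MS/MS at m/z 869.3 (LOQ 50 nM). Noncompartmental analysis. Mean ± SE for three males.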
# [12] = AUC in dog at 5 mg/kg, po; type: ADME, organism-based, Canis lupus familiaris; design: dose 5 mg/kg, route oral; details: plasma; outline: as §1
# [13] = AUC (0 to infinity) in rat at 5 mg/kg, po; type: ADME, organism-based; design: time infinity, dose 5 mg/kg, route oral; details: plasma; outline: as §1
# [14] = AUC (0 to infinity) in dog at 5 mg/kg, po; type: ADME, organism-based, Canis lupus familiaris; design: time infinity, dose 5 mg/kg, route oral; details: plasma; outline: as §1
# [15] = biological target: Caspase-2 (Homo sapiens) (UniProt P42575); test: Inhibition of human caspase-2 at 10 uM
# [16] = biological target: Caspase-4 (Homo sapiens) (UniProt P49662); test: Inhibition of human caspase-4 at 10 uM
# [17] = biological target: Caspase-8 (Homo sapiens) (UniProt Q14790); test: Inhibition of human caspase-8 at 10 uM
# [18] = biological target: Caspase-9 (Homo sapiens) (UniProt P55211); test: Inhibition of human caspase-9 at 10 uM
# [19] = biological target: Procathepsin L (Homo sapiens) (UniProt P07711); test: Inhibition of human cathepsin L at 10 uM
# [20] = biological target: Neutrophil elastase (Homo sapiens) (UniProt P08246); test: Inhibition of human elastase, leukocyte at 10 uM
# [21] = biological target: Coagulation factor VII (Homo sapiens) (UniProt P08709); test: Inhibition of human factor 7a at 10 uM
# [22] = biological target: Plasma kallikrein (Homo sapiens) (UniProt P03952); test: Inhibition of human kallikrein at 10 uM
# [23] = biological target: Interstitial collagenase (Homo sapiens) (UniProt P03956); test: Inhibition of human MMP-1 at 10 uM
# [24] = biological target: 72 kDa type IV collagenase (Homo sapiens) (UniProt P08253); test: Inhibition of human MMP-2 at 10 uM
# [25] = biological target: Neutrophil collagenase (Homo sapiens) (UniProt P22894); test: Inhibition of human MMP-8 at 10 uM
# [26] = biological target: Matrix metalloproteinase-9 (Homo sapiens) (UniProt P14780); test: Inhibition of human MMP-9 at 10 uM
# [27] = biological target: Neprilysin (Homo sapiens) (UniProt P08473); test: Inhibition of human neutral endopeptidase at 10 uM
# [28] = biological target: Prothrombin (Homo sapiens) (UniProt P00734); test: Inhibition of human thrombin at 10 uM
# [29] = biological target: Acetylcholinesterase (Homo sapiens) (UniProt P22303); test: Inhibition of human acetylcholinesterase at 10 uM
# [30] = biological target: Sterol O-acyltransferase 2 (Rattus norvegicus) (UniProt Q7TQM4); test: Inhibition of rat hapatic, acyl coA cholesterol acetyltransferase at 10 uM
# [31] = biological target: D(3) dopamine receptor (Homo sapiens) (UniProt P35462); test: Inhibition of human dopamine receptor 3 at 10 uM
# [32] = biological target: D(1B) dopamine receptor (Homo sapiens) (UniProt P21918); test: Inhibition of human dopamine receptor 5 at 10 uM
# [33] = species: Rattus norvegicus; test: Inhibition of rat potassium channel-A at 10 uM
# [34] = species: Mesocricetus auratus; test: Inhibition of syrian hamster potassium channel-ATP at 10 uM
# [35] = biological target: Small conductance calcium-activated potassium channel (Rattus norvegicus) (UniProt P70604+P70606+P70605); test: Inhibition of rat Small conductance calcium-activated potassium channel at 10 uM; type: protein assay
# [36] = biological target: 5-hydroxytryptamine receptor 1A (Homo sapiens) (UniProt P08908); test: Inhibition of human 5-HT1A receptor at 10 uM
# [37] = biological target: 5-hydroxytryptamine receptor 2A (Rattus norvegicus) (UniProt P14842); test: Inhibition of rat 5-HT2A receptor at 10 uM
# [38] = species: Rattus norvegicus; test: Inhibition of rat GABA B receptor at 10 uM
# [39] = species: Cavia porcellus; test: Inhibition of guinea pig adenosine transporter at 10 uM
# [40] = biological target: D(4) dopamine receptor (Homo sapiens) (UniProt P21917); test: Inhibition of human dopamine receptor 4.4 at 10 uM
# [41] = species: Homo sapiens; test: Inhibition of human dopamine receptor 4.7 at 10 uM
# [42] = species: Homo sapiens; test: Inhibition of human endothelin-converting enzyme at 10 uM by cerep assay
# [43] = biological target: Neprilysin (Homo sapiens) (UniProt P08473); test: Inhibition of human neutral endopeptidase from HUV-EC-C cells at 10 uM by fluorimetry
# [44] = species: Rattus norvegicus; test: Inhibition of rat GABA-A receptor, chloride channel at 10 uM
# Chain of Neprilysin (Homo sapiens) (P08473 whole entry): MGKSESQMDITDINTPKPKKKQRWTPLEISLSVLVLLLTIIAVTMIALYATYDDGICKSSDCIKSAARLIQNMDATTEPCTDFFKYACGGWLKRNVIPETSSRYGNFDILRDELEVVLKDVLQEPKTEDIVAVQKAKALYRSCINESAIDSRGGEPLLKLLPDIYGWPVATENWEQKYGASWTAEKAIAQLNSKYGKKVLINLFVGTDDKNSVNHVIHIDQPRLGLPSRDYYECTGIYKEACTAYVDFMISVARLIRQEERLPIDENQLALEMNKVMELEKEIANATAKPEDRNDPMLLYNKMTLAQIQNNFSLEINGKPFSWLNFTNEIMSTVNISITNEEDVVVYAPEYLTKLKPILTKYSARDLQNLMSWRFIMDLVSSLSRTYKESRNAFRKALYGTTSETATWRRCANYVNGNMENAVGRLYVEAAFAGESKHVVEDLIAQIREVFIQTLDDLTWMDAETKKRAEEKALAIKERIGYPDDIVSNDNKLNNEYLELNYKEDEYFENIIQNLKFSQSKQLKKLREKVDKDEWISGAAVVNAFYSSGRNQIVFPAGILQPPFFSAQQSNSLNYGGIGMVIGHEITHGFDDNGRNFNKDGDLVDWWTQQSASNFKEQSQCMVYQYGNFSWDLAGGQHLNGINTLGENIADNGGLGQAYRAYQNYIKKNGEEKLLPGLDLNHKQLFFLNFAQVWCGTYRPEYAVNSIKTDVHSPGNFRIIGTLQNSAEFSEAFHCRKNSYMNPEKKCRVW
# Chain of Procathepsin L (Homo sapiens) (P07711 114-333 limits assumed): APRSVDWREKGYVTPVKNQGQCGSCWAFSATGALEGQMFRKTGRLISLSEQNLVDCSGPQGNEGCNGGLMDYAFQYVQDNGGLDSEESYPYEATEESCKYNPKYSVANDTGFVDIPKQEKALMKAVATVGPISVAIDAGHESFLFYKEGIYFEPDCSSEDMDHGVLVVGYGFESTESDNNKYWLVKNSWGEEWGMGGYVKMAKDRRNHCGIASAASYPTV
# Chain of 5-hydroxytryptamine receptor 2A (Rattus norvegicus) (P14842 whole entry): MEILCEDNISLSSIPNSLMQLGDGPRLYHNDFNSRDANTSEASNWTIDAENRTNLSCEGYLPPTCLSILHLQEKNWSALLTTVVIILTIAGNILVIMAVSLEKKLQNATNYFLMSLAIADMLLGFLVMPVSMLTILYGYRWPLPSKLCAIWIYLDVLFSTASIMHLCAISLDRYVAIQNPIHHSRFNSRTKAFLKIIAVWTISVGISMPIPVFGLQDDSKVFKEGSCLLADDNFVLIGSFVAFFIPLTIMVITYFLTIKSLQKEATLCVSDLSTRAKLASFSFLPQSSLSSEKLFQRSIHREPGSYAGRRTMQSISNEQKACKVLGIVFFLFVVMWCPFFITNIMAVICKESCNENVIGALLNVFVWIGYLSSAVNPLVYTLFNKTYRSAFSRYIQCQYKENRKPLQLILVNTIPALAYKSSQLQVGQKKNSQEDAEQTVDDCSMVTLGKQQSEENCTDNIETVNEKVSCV
# Chain of Neutrophil elastase (Homo sapiens) (P08246 whole entry): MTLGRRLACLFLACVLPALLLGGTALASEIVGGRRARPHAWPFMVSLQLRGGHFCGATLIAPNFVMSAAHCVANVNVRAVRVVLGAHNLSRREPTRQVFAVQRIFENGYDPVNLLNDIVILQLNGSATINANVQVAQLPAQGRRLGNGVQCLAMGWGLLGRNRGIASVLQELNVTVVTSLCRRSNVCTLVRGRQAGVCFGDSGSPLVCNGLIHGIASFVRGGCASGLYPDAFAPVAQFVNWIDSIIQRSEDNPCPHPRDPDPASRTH
# Chain of D(1B) dopamine receptor (Homo sapiens) (P21918 whole entry): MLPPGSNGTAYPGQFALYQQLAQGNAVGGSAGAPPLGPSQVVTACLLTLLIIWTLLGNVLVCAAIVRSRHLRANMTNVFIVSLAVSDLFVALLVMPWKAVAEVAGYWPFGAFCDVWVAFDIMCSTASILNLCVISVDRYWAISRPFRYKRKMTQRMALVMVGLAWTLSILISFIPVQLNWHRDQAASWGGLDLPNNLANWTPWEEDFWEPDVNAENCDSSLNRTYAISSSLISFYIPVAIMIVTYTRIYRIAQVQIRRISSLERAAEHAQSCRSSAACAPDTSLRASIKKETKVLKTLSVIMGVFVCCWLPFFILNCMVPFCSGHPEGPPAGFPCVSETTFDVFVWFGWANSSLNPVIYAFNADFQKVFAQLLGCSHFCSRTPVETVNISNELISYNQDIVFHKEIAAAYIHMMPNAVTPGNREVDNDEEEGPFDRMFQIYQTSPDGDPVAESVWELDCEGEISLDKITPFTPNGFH
# Chain of D(4) dopamine receptor (Homo sapiens) (P21917 whole entry): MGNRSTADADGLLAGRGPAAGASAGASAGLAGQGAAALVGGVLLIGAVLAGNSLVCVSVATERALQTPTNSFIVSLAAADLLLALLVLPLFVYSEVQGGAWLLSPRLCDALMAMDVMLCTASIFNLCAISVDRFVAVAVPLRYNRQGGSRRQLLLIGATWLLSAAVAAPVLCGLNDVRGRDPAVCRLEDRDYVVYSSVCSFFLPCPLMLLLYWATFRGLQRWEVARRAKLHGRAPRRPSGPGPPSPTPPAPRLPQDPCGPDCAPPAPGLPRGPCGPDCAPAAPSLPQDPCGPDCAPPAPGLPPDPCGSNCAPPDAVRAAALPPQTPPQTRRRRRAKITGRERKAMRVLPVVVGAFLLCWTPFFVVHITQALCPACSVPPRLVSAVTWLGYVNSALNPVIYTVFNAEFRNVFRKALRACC
# Chain of Acetylcholinesterase (Homo sapiens) (P22303 whole entry): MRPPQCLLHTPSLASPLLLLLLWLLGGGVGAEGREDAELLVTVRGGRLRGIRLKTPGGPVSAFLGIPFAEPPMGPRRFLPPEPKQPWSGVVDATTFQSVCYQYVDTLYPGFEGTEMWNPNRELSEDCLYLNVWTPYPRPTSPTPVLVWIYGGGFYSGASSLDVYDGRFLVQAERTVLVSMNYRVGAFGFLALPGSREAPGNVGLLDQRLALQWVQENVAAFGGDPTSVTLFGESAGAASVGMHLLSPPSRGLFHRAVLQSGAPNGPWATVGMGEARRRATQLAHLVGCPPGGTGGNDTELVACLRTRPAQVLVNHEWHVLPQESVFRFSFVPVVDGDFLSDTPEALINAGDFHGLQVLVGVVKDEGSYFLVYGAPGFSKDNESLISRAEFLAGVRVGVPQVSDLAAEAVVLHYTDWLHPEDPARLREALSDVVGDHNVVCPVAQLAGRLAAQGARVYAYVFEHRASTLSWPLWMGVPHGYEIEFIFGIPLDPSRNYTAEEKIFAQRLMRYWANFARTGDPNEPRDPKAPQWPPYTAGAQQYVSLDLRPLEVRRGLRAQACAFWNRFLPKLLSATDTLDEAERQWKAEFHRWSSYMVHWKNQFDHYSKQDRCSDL
# Chain of Caspase-2 (Homo sapiens) (P42575 170-325 limits assumed): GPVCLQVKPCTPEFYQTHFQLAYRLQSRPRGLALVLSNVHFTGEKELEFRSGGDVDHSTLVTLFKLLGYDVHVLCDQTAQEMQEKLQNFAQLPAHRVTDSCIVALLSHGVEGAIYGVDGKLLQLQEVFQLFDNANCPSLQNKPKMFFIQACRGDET
# Chain of Caspase-2 (Homo sapiens) (P42575 334-452 limits assumed): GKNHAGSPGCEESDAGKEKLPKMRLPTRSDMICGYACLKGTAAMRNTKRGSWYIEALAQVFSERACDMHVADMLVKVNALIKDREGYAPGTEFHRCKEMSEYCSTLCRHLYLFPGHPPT
# Chain of Coagulation factor VII (Homo sapiens) (P08709 61-212 limits assumed): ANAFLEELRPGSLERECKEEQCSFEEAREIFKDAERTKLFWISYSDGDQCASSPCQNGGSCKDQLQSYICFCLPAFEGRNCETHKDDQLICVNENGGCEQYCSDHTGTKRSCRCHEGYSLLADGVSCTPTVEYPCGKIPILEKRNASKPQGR
# Chain of Coagulation factor VII (Homo sapiens) (P08709 213-466 limits assumed): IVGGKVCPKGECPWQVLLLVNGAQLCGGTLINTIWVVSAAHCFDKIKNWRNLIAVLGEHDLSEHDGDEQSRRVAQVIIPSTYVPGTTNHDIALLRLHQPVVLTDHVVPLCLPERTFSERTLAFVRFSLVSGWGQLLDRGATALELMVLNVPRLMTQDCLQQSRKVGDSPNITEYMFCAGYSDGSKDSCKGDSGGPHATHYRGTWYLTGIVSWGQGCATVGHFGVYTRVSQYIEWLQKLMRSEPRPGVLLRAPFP
# Chain of Sterol O-acyltransferase 2 (Rattus norvegicus) (Q7TQM4 whole entry): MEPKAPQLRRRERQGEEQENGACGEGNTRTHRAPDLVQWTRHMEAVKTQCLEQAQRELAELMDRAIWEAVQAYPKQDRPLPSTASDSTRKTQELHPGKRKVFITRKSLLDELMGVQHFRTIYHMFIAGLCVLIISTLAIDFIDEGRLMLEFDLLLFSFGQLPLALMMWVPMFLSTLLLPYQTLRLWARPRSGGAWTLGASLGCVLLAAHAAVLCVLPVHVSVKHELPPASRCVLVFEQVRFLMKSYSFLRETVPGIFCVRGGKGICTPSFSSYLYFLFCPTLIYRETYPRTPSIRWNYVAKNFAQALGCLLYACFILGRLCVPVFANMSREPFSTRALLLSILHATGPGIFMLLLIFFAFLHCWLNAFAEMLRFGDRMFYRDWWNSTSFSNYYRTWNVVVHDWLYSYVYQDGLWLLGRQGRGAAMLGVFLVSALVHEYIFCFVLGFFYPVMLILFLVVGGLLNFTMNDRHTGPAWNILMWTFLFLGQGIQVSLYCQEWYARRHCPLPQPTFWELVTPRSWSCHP
# Chain of D(3) dopamine receptor (Homo sapiens) (P35462 whole entry): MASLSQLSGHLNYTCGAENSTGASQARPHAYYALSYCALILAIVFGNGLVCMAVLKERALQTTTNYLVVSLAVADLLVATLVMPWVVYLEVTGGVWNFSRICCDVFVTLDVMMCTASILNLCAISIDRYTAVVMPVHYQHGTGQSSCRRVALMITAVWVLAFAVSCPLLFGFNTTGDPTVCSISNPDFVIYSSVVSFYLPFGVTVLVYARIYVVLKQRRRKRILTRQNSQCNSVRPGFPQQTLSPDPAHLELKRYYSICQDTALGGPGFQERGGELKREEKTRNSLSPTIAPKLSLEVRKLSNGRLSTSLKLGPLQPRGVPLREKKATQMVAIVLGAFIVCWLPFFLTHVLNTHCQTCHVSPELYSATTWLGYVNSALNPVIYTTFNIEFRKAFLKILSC
compound,measurement,setting,value
C=C[C@@H]1C[C@]1(NC(=O)[C@@H]1C[C@@H](Oc2cc(-c3csc(NC(=O)C(C)C)n3)nc3c(Br)c(OC)ccc23)CN1C(=O)[C@@H](NC(=O)OC1CCCC1)C(C)(C)C)C(=O)O,inhibition,[1],10%
same,inhibition,[2],5%
same,inhibition,[3],5%
same,inhibition,[4],2%
same,inhibition,[5],50%
same,inhibition,[6],7%
same,inhibition,[7],0%
same,EC50,[8],43 nM
same,MRT,[9],3.18 h
same,Cmax,[10],410 nM
same,Tmax,[11],49.8 min
same,AUC,[12],13 µM·h
same,AUC(0-inf),[13],1.63 µM·h
same,AUC(0-inf),[14],14 µM·h
same,inhibition,[15],5%
same,inhibition,[16],33%
same,inhibition,[17],5%
same,inhibition,[18],23%
same,inhibition,[19],7%
same,inhibition,[20],3%
same,inhibition,[21],6%
same,inhibition,[22],0%
same,inhibition,[23],19%
same,inhibition,[24],10%
same,inhibition,[25],6%
same,inhibition,[26],13%
same,inhibition,[27],3%
same,inhibition,[28],9%
same,inhibition,[29],20%
same,inhibition,[30],78%
same,inhibition,[31],4%
same,inhibition,[32],11%
same,inhibition,[33],10%
same,inhibition,[34],12%
same,inhibition,[35],2%
same,inhibition,[36],18%
same,inhibition,[37],7%
same,inhibition,[38],9%
same,inhibition,[39],23%
same,inhibition,[40],39%
same,inhibition,[41],0%
same,inhibition,[42],11%
same,inhibition,[43],14%
same,inhibition,[44],28%
